In ChEMBL document CHEMBL4414566, “Cytotoxicity and Anti-inflammatory Properties of Apigenin-Derived Isolaxifolin” (J Nat Prod, 2019):
Calls of active or inactive are those of the source. The calls are words filed in the database; no cut-off is given here.

Key:
[1] = system: RAW264.7; assay: Antiinflammatory activity in mouse RAW264.7 cells assessed as inhibition LPS-induced NO production at 254.8 uM measured after 24 hrs by griess reagent based assay; type: functional, cell-based
Method in brief: (§1)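 Murine RAW 264.7 macrophages, 1 × 10^5/well, 4 h settling, then LPS (1.0 μg/mL) for 24 h. Medium was swapped for test solutions (0.8–3.1 μM or 2.3–9.2 μM), or DXM 254.8 μM as positive control, for another 24 h. Secreted NO was measured by Griess assay; TNF-α and IL-6 by ELISA. Run in triplicate, mean ± SD.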

[2] = system: MDA-MB-231; assay: Antiproliferative activity against human MDA-MB-231 cells assessed as viable cells at 40 uM incubated for 48 hrs by trypan blue dye exclusion test relative to control; type: functional; conditions: MDA-MB-231, 48 h, read-out: Activity
[3] = system: RAW264.7; assay: Antiinflammatory activity in mouse RAW264.7 cells assessed as reduction in LPS-induced IL6 production preincubated with LPS for 24 hrs followed by compound addition and measured after 24 hrs by ELISA; type: functional, cell-based; method in brief: as §1
[4] = system: RAW264.7; assay: Antiinflammatory activity in mouse RAW264.7 cells assessed as reduction in LPS-induced TNFalpha production preincubated with LPS for 24 hrs followed by compound addition and measured after 24 hrs by ELISA; type: functional, cell-based; method in brief: as §1
[5] = system: RAW264.7; assay: Antiinflammatory activity in mouse RAW264.7 cells assessed as inhibition of LPS-induced NO production measured after 24 hrs by griess reagent based assay; type: functional, cell-based; method in brief: as §1
[6] = Cytotoxicity against mouse RAW264.7 cells assessed as reduction in cell viability incubated for 24 hrs by MTT assay; type: cell-based; conditions: read-out: MNCC
Method in brief: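 MTT viability assay: RAW 264.7 cells seeded at 2.5 × 10^4 cells/well, cultured 12 h, then given five concentrations from serial dilution (up to 6.2 or 9.2 μM; final DMSO <1%) for 24 h. Viability was calculated relative to untreated blank control; n = 3, mean ± SD.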

[7] = system: MDA-MB-231; assay: Induction of mitochondrial membrane potential loss in human MDA-MB-231 cells incubated for 48 hrs by JC1 staining based flow cytometric analysis; type: functional, cell-based
Method in brief: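 MDA-MB-231 cells in DMEM/10% FBS exposed 48 h to 0, 8.6, 12.4 or 17.3 μM. Harvested cells stained with JC-1 for 15 min in the dark, then analysed by flow cytometry. Excitation 488 nm; green emission read at 525 nm, red at 590 nm. Output given as percent green-to-red fluorescence intensity ratio. Triplicate, mean ± SD.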

[8] = system: MDA-MB-231; assay: Induction of apoptosis in human MDA-MB-231 cells assessed as increase in nuclear chromatin condensation incubated for 48 hrs by Hoechst 33258 staining based fluorescence microscopic method; type: functional, cell-based
Method in brief: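 MDA-MB-231 cells were grown 24 h and treated with 8.6, 12.4 or 17.3 μM for 48 h. They were then fixed 10 min, washed three times in PBS and stained 5 min with Hoechst 33258. Nuclear condensation was imaged by fluorescence microscopy (excitation 350 nm, emission 460 nm).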

[9] = system: L02; assay: Cytotoxicity against human LO2 cells assessed as reduction in cell viability at 23.1 to 185 uM incubated for 48 hrs by methylene blue assay; type: cell-based; conditions: l02, 48 h
Method in brief: (§2)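 MDA-MB-231, MCF-7, HepG2 and LNCaP cells were grown in DMEM; HCT-116 and LO-2 in RPMI-1640; all with 10% FBS at 37 °C, 5% CO2. Cells seeded at 1.5 × 10^5 cells/mL and incubated overnight (~12 h), then exposed to 6.2–30.9 μM or 23.1–185.0 μM (final DMSO <0.1%) for 48 h. Read by methylene blue staining; viability = Abs treated/Abs untreated × 100%, triplicate.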

[10] = system: MCF7; assay: Antiproliferative activity against human MCF7 cells assessed as cell viability at 188.7 uM incubated for 48 hrs by methylene blue assay relative to control; type: functional; conditions: MCF7, 48 h, read-out: Activity
[11] = system: RAW264.7; assay: Antiinflammatory activity against LPS-activated mouse RAW264.7 cells assessed as reduction in TNFalpha mRNA expression preincubated with LPS for 24 hrs followed by compound addition and measured after 24 hrs by qRT-PCR analysis; type: functional, cell-based
Method in brief: (§3)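 RAW 264.7 cells (DMEM, 10% FBS, 37 °C, 5% CO2) seeded at 1 × 10^5/well and held 4 h. LPS 1.0 μg/mL was added for 24 h, then medium was replaced with test agent (0.8, 1.6, 3.1 μM or 2.3, 4.6, 9.2 μM) for 24 h. TNF-α and IL-6 transcripts were quantified by real-time qPCR against GAPDH. Triplicates, mean ± SD.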

[12] = system: RAW264.7; assay: Antiinflammatory activity against LPS-activated mouse RAW264.7 cells assessed as reduction in IL6 mRNA expression preincubated with LPS for 24 hrs followed by compound addition and measured after 24 hrs by qRT-PCR analysis; type: functional, cell-based; method in brief: as §3
[13] = system: MDA-MB-231; assay: Antiproliferative activity against human MDA-MB-231 cells assessed as reduction in cell viability at 46.3 uM incubated for 48 hrs by methylene blue assay; type: functional; method in brief: as §2
[14] = system: MCF7; assay: Antiproliferative activity against human MCF7 cells assessed as reduction in cell viability at 46.3 uM incubated for 48 hrs by methylene blue assay relative to control; type: functional; method in brief: as §2
[15] = system: HepG2; assay: Antiproliferative activity against human HepG2 cells reduction in cell viability at 46.3 uM incubated for 48 hrs by methylene blue assay relative to control; type: functional; method in brief: as §2
[16] = system: LNCaP; assay: Antiproliferative activity against human LNCAP cells assessed as reduction in cell viability at 46.3 uM incubated for 48 hrs by methylene blue assay relative to control; type: functional; method in brief: as §2
[17] = system: HCT-116; assay: Antiproliferative activity against human HCT116 cells assessed as reduction in cell viability at 46.3 uM incubated for 48 hrs by methylene blue assay relative to control; type: functional; method in brief: as §2
[18] = system: MDA-MB-231; assay: Induction of cell cycle arrest in human MDA-MB-231 cells assessed as increase in accumulation of cells at G0/G1 phase incubated for 48 hrs by PI/RNase staining based flow cytometric analysis; type: functional
Method in brief: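 Cells grown 24 h in DMEM/10% FBS at 37 °C, 5% CO2, then exposed 48 h to 8.6, 12.4 or 17.3 μM. Pelleted, fixed in 75% ethanol at −20 °C overnight, stained with PI-containing RNase 15 min in the dark at ambient temperature. About 10 000 cells per well analysed by flow cytometry. Triplicate, mean ± SD.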

[19] = system: RAW264.7; assay: Inhibition of nitric oxide production in mouse RAW264.7 cells measured after 24 hrs by griess reagent based assay; type: functional, cell-based

Compound | inhibition [1] | viability at 40 µM [2] [%] | Activity [3] | Activity [4] | inhibition [5] | MNTC at 24 h [6] [µM] | Activity [7] | Activity [8] | Activity [9] | viability at 188.7 µM [10] [%] | Activity [11] | Activity [12] | Activity [13] | Activity [14] | Activity [15] | Activity [16] | Activity [17] | Activity [18] | inhibition [19]
C[C@@H]1C[C@H]2[C@@H]3CCC4=CC(=O)C=C[C@]4(C)[C@@]3(F)[C@@H](O)C[C@]2(C)[C@@]1(O)C(=O)CO | Active |  |  |  |  |  |  |  |  |  |  |  |  |  |  |  |  |  | 
O=c1cc(-c2ccc(O)cc2)oc2cc(O)cc(O)c12 [APIGENIN] |  | 45 | Dose-dependent effect | Dose-dependent effect | Dose-dependent effect | 9.2 | Active | Dose-dependent effect | Non-Toxic | 20 | Dose-dependent effect | Dose-dependent effect | <=50% | <=50% | <=50% | <=50% | <=50% | Active | Dose-dependent effect
